Screening data (PubChem)
LMP1 NFkB inh: Epstein-Barr LMP1 NF-kappaB reporter inhibition; LMP1-induced NF-kappaB luciferase reporter cells, luminescence; inhibition, % at 12.5 µM; 350,000 compounds, 0.69% hits; in the data active = inhibition above about 41%
aSyn UTR inh: 5' untranslated region of α-synuclein, MLPCN primary screen. inhibition, % (tested at 7.5 µM). 300,000 compounds, 0.82% hits. alpha-synuclein 5'UTR reporter, inhibitor activity. AID 1813; in the data active = inhibition above about 60%;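 also: H4 neuroglioblastoma cells stably carrying SNCA 5'UTR luciferase fusion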
FN deposit inh: fibronectin deposition inhibition | AH1F fibroblasts, Alexa488-fibronectin deposition fluorescence, overnight | inhibition, % at 12.6 µM | 350,000 compounds, 0.086% hits | AID 743247;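 active = mean inhibition across replicates of 30% or more, regardless of how many single replicates reach that level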
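Test system: AH1F fibroblast monolayer depositing Alexa488-labelled fibronectin into matrix. Input: 10000 cells per well. Technique: fluorescence, ex 485 nm, em 525 nm. Buffer or medium: DMEM plus 2% serum, read in PBS. Timing: 1 h cell adhesion before compound, then overnight fibronectin incubation. Compound: single dose, pinned. Read-out basis: inhibition from reduced deposited-fibronectin fluorescence.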
PAX8 inh HTS: inhibitors of PAX8 transcriptional activity in RMG-I cells; 360,000 compounds, 1.2% hits; inhibition, % at 12.6 µM; AID 652154; RMG-I TPO-luciferase reporter, SteadyGlo, 24 h;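 active = mean replicate inhibition at least 60% with every replicate also reaching 60%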;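 also: luciferase light reporting Pax8 driven TPO promoter activity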
Shn3 3UTR inh: reduces Shn3 3'UTR luciferase signal in osteoblasts. Clone20 osteoblast Shn3 3'UTR firefly luciferase, 24 h. inhibition, % at 12.5 µM. 360,000 compounds, 0.52% hits. AID 588674;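 active = mean inhibition of at least 75% with every replicate also reaching 75%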
EWS-Fli inh: inhibitors of EWS/Fli oncoprotein transcriptional activity; inhibition, % at 12.6 µM; A673 NR0B1-luciferase reporter, viability-normalised; AID 651661; 350,000 compounds, 0.67% hits;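 active = mean inhibition of at least 50% after viability correction, with every replicate also passing that limit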;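 also: firefly luciferase signal divided by Alamar Blue viability fluorescence both relative to DMSO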
Hits are given with their value; . = inactive; ? = inconclusive; / = not tested or not shown. An excerpt weighted towards active compounds, which were near 2.1% of everything screened.

SMILES	LMP1 NFkB inh	aSyn UTR inh	FN deposit inh	PAX8 inh HTS	Shn3 3UTR inh	EWS-Fli inh
O=[N+]([O-])c1cc(Cl)ccc1Sc1ccccn1	.	.	.	.	/	.
CCOc1ccc(-c2nc(CSCC(=O)NC3CC3)c(C)o2)cc1	.	.	/	/	.	/
CCn1c(C)nc2cc(C(=O)NN=C(C)c3ccc(C#N)cc3)ccc21	.	/	.	/	.	.
COc1ccc(C(=O)CCN2CCN(c3ccccc3OC)CC2)cc1	.	.	.	83.2	.	.
COc1ccc(OC)c2sc(N(CCCN(C)C)C(=O)c3ccc(S(=O)(=O)N4CCc5ccccc5C4)cc3)nc12	/	100	/	/	/	/
CC(C)(C)OC(=O)N1Cc2ccccc2C[C@H]1C(=O)NCC(=O)Nc1ccc2c(c1)OCCO2	44.0	.	.	.	.	.
Nc1nc(NC(=O)c2ccccc2)nn1-c1ccccc1	.	.	.	.	.	.
COc1ccccc1NC(=O)c1c(Nc2ccccc2C)sc(C(=O)Nc2cccc(Cl)c2)c1N	43	.	.	.	.	.
COc1cccc(/C=N/NC(=O)C[n+]2ccccc2)c1O	.	.	.	.	.	/
Cc1ccc(CSc2nccc(-c3c(C)nc4ccccn34)n2)cc1	/	.	.	.	.	55.9
C=CC(C)(C)c1c2occc2c(O)c2ccc(=O)oc12	.	/	/	/	.	.
CCn1c(C)nc2cc(C(=O)N/N=C(\C)c3ccc(OC)cc3O)ccc21	.	84	/	.	.	.
CCC(=O)N1C[C@H](C)[C@H](OC)CN(C)C(=O)c2cc(NC(=O)C3CCCCC3)ccc2OC[C@H]1C	/	/	.	.	/	.
CC1=NN(c2nc(-c3ccc(C)cc3)cs2)C(=O)C1N=Nc1ccc(C(N)=O)cc1 (stereo unspecified)	.	86	.	.	.	55
Cc1ccc(C(=O)O/N=C(\N)c2ccccn2)c(C)c1	87.0	105.9	.	/	95.7	77.2
COc1ccc(OC)c2c1sc(=NC(=O)C1CC1)n2C	.	.	.	.	.	.
CCCC(=O)Nc1ccc2c(c1)OC[C@@H](C)N(C(=O)CC1CC1)C[C@@H](C)[C@H](OC)CN(C)C2=O	/	/	.	.	/	.
CN(C)CCCNc1nc(-c2ccccc2)nc2ccccc12	.	.	.	.	.	.
Nc1c(C(=O)Nc2ccccc2)sc2nc(N3CCOCC3)c3c(c12)CCCC3	.	/	.	.	.	.
Cn1c(/C=C/c2ccccc2)nc2ccccc21	46.5	.	.	78.8	.	59.1
Cc1ccc(C(=O)Nc2ccc3c(c2)CCC3)cc1	.	.	.	.	.	59
CNC(=S)Nc1ccc2nc(C)c(C)nc2c1	50.2	.	.	.	.	/
C[C@H]1CN([C@@H](C)CO)C(=O)c2cccc(NC(=O)c3ccc(-c4nccs4)cc3)c2O[C@H]1CN(C)Cc1ccc(-c2ccccc2)cc1	/	/	/	62.7	/	.
CN(C)CC(C(=O)c1ccccc1)c1ccccc1 (stereo unspecified)	78	.	/	/	95	/
CN1CCN(C(c2ccc(Cl)cc2)c2cc(Cl)c3cccnc3c2O)CC1 (stereo unspecified)	.	77.1	.	.	.	/
SMILES	LMP1 NFkB inh	aSyn UTR inh	FN deposit inh	PAX8 inh HTS	Shn3 3UTR inh	EWS-Fli inh
CC(=O)Nc1ccc(NC2=CC(=O)c3ccccc3C2=O)cc1	.	.	.	.	.	.
COc1ccc(C(=S)N2CCN(c3cccc(Cl)c3)CC2)c(OC)c1	.	.	.	.	.	56
O=C1CCc2cccc(O)c2N1	.	/	.	.	94.0	.
C[C@@H]1CN([C@@H](C)CO)C(=O)c2cc(N(C)C)ccc2O[C@@H]1CN(C)Cc1ccc(C(=O)Nc2ccccc2N)cc1	/	/	/	.	/	82.0
O=C(CCCN1C(=O)/C(=C\c2ccccc2)SC1=S)Nc1ccc(C(=O)O)cc1	.	.	.	.	.	/
CCC(=O)NC(c1ccc(C)cc1)c1ccc2cccnc2c1O (stereo unspecified)	?	81	.	92	90	.
Oc1c(C(c2ccccn2)N2CCCCC2)cc(Cl)c2cccnc12 (stereo unspecified)	.	.	.	76.7	.	.
